Assay results reported in ChEMBL document CHEMBL2384939, “Synthesis of pyrazolo[1,5-a]pyrimidine linked aminobenzothiazole conjugates as potential anticancer agents” (Bioorg Med Chem Lett, 2013).
Activity calls are given as the source filed them. The calls are words filed in the database; no cut-off is given here.

Columns and labels:
A549 [1] = assay: Induction of apoptosis in human A549 cells assessed as DNA fragmentation at 2 uM after 48 hrs by agarose gel electrophoresis; type: functional, cell-based
Procedure, shortened: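 A549 cells (1×10^6) seeded in six-well plates for 24 h, then exposed to 2 µM compound or roscovitine for 48 h and pelleted. Lysate treated with SDS and RNase-A (2 h, 56 °C), then proteinase K (2 h, 37 °C). DNA precipitated with ammonium acetate/cold ethanol, dissolved in TE, and laddering resolved on 2% agarose gel against a 50 bp marker.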

A549 [2] = assay: Induction of apoptosis in human A549 cells assessed as activation of caspase-3 at 1 to 2 uM after 48 hrs by ELISA relative to control; type: functional, cell-based
Procedure, shortened: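 A549 lung cancer cells exposed to 1 and 2 µM compound for 48 h, with roscovitine as positive control. Pellets lysed for 15 min, and supernatant caspase-3 activity read by a commercial colorimetric kit relative to untreated control. Values are mean ± SD of two experiments run in triplicate.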

A549 [3] = assay: Induction of apoptosis in human A549 cells assessed as reduction of Cdk1 expression at 2 uM after 48 hrs by Western blot analysis; type: functional, cell-based
Procedure, shortened: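 5×10^5 A549 cells grown 24 h, then treated with 2 µM compound for 48 h. Lysis in ice-cold RIPA with protease inhibitors, protein by Bradford, 50 µg per lane on 12% SDS-PAGE, PVDF transfer. Probed overnight at 4 °C with mouse monoclonal anti-Cdk1, β-actin as loading control, chemiluminescent detection.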

A549 [4] = assay: Cell cycle arrest at human A549 cells assessed as accumulation at G2/M phase at 1 uM after 48 hrs by propidium iodide-staining-based FACS flow cytometric analysis (reference value: 13.17%); type: functional
A549 [5] = assay: Cell cycle arrest at human A549 cells assessed as accumulation at G2/M phase at 2 uM after 48 hrs by propidium iodide-staining-based FACS flow cytometric analysis (reference value: 13.17%); type: functional
A549 [6] = assay: Cell cycle arrest at human A549 cells assessed as accumulation at S phase at 2 uM after 48 hrs by propidium iodide-staining-based FACS flow cytometric analysis (reference value: 4.48%); type: functional
A549 [7] = assay: Cell cycle arrest at human A549 cells assessed as accumulation at G0/G1 phase at 1 uM after 48 hrs by propidium iodide-staining-based FACS flow cytometric analysis (reference value: 81.33%); type: functional
HeLa = assay: Cytotoxicity against human HeLa cells after 48 hrs by MTT assay; type: functional, cell-based
Procedure, shortened: (§1)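 MTT assay: […] were plated in DMEM with 10% FBS and incubated for 24 h at 37 °C under CO2. Compounds diluted in culture medium were added alongside a vehicle control for 48 h. MTT (10 µl of a 5 mg/ml stock) was added for a further 4 h. The supernatant was then removed, the formazan dissolved in DMSO, and absorbance read at 540 nm. IC50 was derived.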

T47D = assay: Cytotoxicity against human T47D cells after 48 hrs by MTT assay; type: functional
BT-549 = assay: Cytotoxicity against human BT549 cells after 48 hrs by MTT assay; type: functional; settings: BT-549, 48 h
Hs-578T = assay: Cytotoxicity against human Hs578T cells after 48 hrs by MTT assay; type: functional
MDA-MB-231 = assay: Cytotoxicity against human MDA-MB-231 cells after 48 hrs by MTT assay; type: functional; settings: MDA-MB-231, 48 h
MCF7 = assay: Cytotoxicity against human MCF7 cells after 48 hrs by MTT assay; type: functional, cell-based; settings: MCF7, 48 h; procedure, shortened: as §1
DU-145 = assay: Cytotoxicity against human DU145 cells after 48 hrs by MTT assay; type: functional, cell-based; settings: DU-145, 48 h; procedure, shortened: as §1
TK-10 = assay: Cytotoxicity against human TK10 cells after 48 hrs by MTT assay; type: functional; settings: TK-10, 48 h
SN12C = assay: Cytotoxicity against human SN12C cells after 48 hrs by MTT assay; type: functional
ACHN = assay: Cytotoxicity against human ACHN cells after 48 hrs by MTT assay; type: functional, cell-based; procedure, shortened: as §1
786-0 = assay: Cytotoxicity against human 786-0 cells after 48 hrs by MTT assay; type: functional; settings: 786-0, 48 h
SK-OV-3 = assay: Cytotoxicity against human SKOV3 cells after 48 hrs by MTT assay; type: functional; settings: SK-OV-3, 48 h
OVCAR-8 = assay: Cytotoxicity against human OVCAR8 cells after 48 hrs by MTT assay; type: functional; settings: OVCAR-8, 48 h
IGROV-1 = assay: Cytotoxicity against human IGROV1 cells after 48 hrs by MTT assay; type: functional; settings: IGROV-1, 48 h
SK-MEL-2 = assay: Cytotoxicity against human SK-MEL-2 cells after 48 hrs by MTT assay; type: functional; settings: SK-MEL-2, 48 h
A549 [8] = assay: Cell cycle arrest at human A549 cells assessed as accumulation at sub G1 phase at 1 uM after 48 hrs by propidium iodide-staining-based FACS flow cytometric analysis (reference value: 1.02%); type: functional
Malme-3M = assay: Cytotoxicity against human MALME-3M cells after 48 hrs by MTT assay; type: functional
M14 = assay: Cytotoxicity against human M14 cells after 48 hrs by MTT assay; type: functional; settings: M14, 48 h
U-251 = assay: Cytotoxicity against human U251 cells after 48 hrs by MTT assay; type: functional; settings: U-251, 48 h
SNB-19 = assay: Cytotoxicity against human SNB19 cells after 48 hrs by MTT assay; type: functional; settings: SNB-19, 48 h
SF-539 = assay: Cytotoxicity against human SF539 cells after 48 hrs by MTT assay; type: functional; settings: SF-539, 48 h
SF-268 = assay: Cytotoxicity against human SF268 cells after 48 hrs by MTT assay; type: functional; settings: SF-268, 48 h
HCT-116 = assay: Cytotoxicity against human HCT116 cells after 48 hrs by MTT assay; type: functional; settings: HCT-116, 48 h
NCI-H460 = assay: Cytotoxicity against human NCI-H460 cells after 48 hrs by MTT assay; type: functional; settings: NCI-H460, 48 h
NCI-H322M = assay: Cytotoxicity against human NCI-H322M cells after 48 hrs by MTT assay; type: functional
HOP-92 = assay: Cytotoxicity against human HOP92 cells after 48 hrs by MTT assay; type: functional; settings: HOP-92, 48 h
NCI-H226 = assay: Cytotoxicity against human NCI-H226 cells after 48 hrs by MTT assay; type: functional; settings: NCI-H226, 48 h
[9] = Cytotoxicity against human EKVX cells after 48 hrs by MTT assay; type: functional
A549 [10] = assay: Cytotoxicity against human A549 cells after 48 hrs by MTT assay; type: functional, cell-based; settings: A549, 48 h; procedure, shortened: as §1
A549 [11] = assay: Cell cycle arrest at human A549 cells assessed as accumulation at G0/G1 phase at 2 uM after 48 hrs by propidium iodide-staining-based FACS flow cytometric analysis (reference value: 81.33%); type: functional
SR = assay: Cytotoxicity against human SR cells after 48 hrs by MTT assay; type: functional
K562 = assay: Cytotoxicity against human K562 cells after 48 hrs by MTT assay; type: functional; settings: K562, 48 h
CCRF-CEM = assay: Cytotoxicity against human CCRF-CEM cells after 48 hrs by MTT assay; type: functional

In the case of `O=C(Nc1nc2ccccc2s1)c1cc(-c2ccc(F)cc2)n2nc(-c3ccccc3)cc2n1`, the Activity (A549 [1]) is reported as “Active”, the Activity (A549 [2]) is reported as “Active” and the Activity (A549 [3]) is reported as “Active”. For the same molecule, the Activity (A549 [4]) was 44.54%, the Activity (A549 [5]) was 64.7% and the Activity (A549 [6]) was 6.8%. The Activity (A549 [7]) was 35.34%, the IC50 (HeLa) was 2630 nM and the GI50 (T47D) was 3300 nM. For the same molecule, the GI50 (BT-549) was 2000 nM, the GI50 (Hs-578T) was 2200 nM and the GI50 (MDA-MB-231) was 2300 nM. For the same molecule, the GI50 (MCF7) was 5200 nM, the IC50 (MCF7) was 2290 nM and the GI50 (DU-145) was 4900 nM. It also gave an IC50 (DU-145) of 2080 nM, a GI50 (TK-10) of 2400 nM and a GI50 (SN12C) of 6400 nM. For the same molecule, the GI50 (ACHN) was 2200 nM, the IC50 (ACHN) was 3460 nM and the GI50 (786-0) was 2100 nM. For the same molecule, the GI50 (SK-OV-3) was 2300 nM, the GI50 (OVCAR-8) was 2100 nM and the GI50 (IGROV-1) was 4300 nM. The GI50 (SK-MEL-2) was 3100 nM, the Activity (A549 [8]) was 4.01% and the GI50 (Malme-3M) was 3700 nM. The GI50 (M14) was 3100 nM, the GI50 (U-251) was 2000 nM and the GI50 (SNB-19) was 5200 nM. It also gave a GI50 (SF-539) of 2600 nM, a GI50 (SF-268) of 3800 nM and a GI50 (HCT-116) of 2700 nM. The GI50 (NCI-H460) was 2100 nM, the GI50 (NCI-H322M) was 5800 nM and the GI50 (HOP-92) was 1600 nM. For the same molecule, the GI50 (NCI-H226) was 6300 nM, the GI50 [9] was 6600 nM and the GI50 (A549 [10]) was 2700 nM. For the same molecule, the IC50 (A549 [10]) was 1940 nM, the Activity (A549 [11]) was 28.75% and the GI50 (SR) was 3900 nM. It also gave a GI50 (K562) of 4200 nM and a GI50 (CCRF-CEM) of 1800 nM.
